# Source: PubChem BioAssay (several laboratories)
# A selection: hits, their analogues and other compounds. The true share with any hit is near 2.6%.
# WT yeast gro inh: growth inhibition of WT strain, primary screen, mitochondrial fusion inhibitor project, WT and mutant strains, chemical genetic. mitochondrial fusion phenotypic screen. inhibition, % at 10 µM. 190,000 tested, 2.1% active. AID 1362, 2008; in the data active = inhibition above about 58%; tested in S. cerevisiae
# TNAP act hi DEA: TNAP activators at high phosphate acceptor level, primary screen, biochemical, luminescence, uHTS; 200,000 tested, under 10 active; purified TNAP, CDP-star luminescence, 1 M DEA, 30 min; stronger effect = higher value; 0 = EDTA background, 1 = DMSO-only activity; activation factor at 20 µM; Alkaline phosphatase, tissue-nonspecific isozyme (Homo sapiens), P05186;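 active = activation factor at least 2 at 20 µM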
# Target sequence (P05186 whole entry, looked up): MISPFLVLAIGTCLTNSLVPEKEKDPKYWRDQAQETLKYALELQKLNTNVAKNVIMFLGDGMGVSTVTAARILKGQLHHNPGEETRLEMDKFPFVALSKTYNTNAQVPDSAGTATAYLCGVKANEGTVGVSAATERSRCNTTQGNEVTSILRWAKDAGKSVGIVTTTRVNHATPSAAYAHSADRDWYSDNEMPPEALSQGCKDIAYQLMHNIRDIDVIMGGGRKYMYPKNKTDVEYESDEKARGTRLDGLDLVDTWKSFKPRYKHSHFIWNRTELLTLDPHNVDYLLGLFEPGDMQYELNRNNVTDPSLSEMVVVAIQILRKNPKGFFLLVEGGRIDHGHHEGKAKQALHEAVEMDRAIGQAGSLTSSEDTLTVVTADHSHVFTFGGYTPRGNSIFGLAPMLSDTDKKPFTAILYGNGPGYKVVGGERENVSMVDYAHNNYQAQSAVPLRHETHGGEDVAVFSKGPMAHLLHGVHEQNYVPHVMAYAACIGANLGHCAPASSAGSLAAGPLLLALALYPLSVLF
#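 Test system – human TNAP · Doses – 20 µM single point · Incubation – 30 min, room temperature · Signal – luminescent substrate turnover signal · Read-out basis – activation factor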
# TNAP inh hi DEA: human TNAP enzyme inhibitors, primary screen, biochemical, luminescent, high phosphate acceptor level, uHTS; purified TNAP, CDP-star luminescence, 1 M DEA; AID 1135, 2008; Alkaline phosphatase, tissue-nonspecific isozyme (Homo sapiens), P05186; 200,000 tested, 0.03% active; inhibition, % at 20 µM;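 active = over 50% inhibition of tissue-nonspecific alkaline phosphatase at 20 µM in the single-dose screen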;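 note: plate controls were DMSO wells for no effect and EDTA-quenched wells as full inhibition for full effect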
# TNAP inh no acc: human TNAP enzyme inhibitors, primary screen, biochemical, luminescent, no phosphate acceptor, uHTS; Alkaline phosphatase, tissue-nonspecific isozyme (Homo sapiens), P05186; purified TNAP, CDP-star luminescence, 30 min; inhibition, % at 20 µM; 200,000 tested, 0.26% active;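 active = tissue-nonspecific alkaline phosphatase inhibition above about 50% at 20 µM in the single-dose screen, limit read from the data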;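 note: 0% = DMSO negative control and 100% = EDTA positive control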
# Arbovirus inh: antivirals against arbovirus infection, primary screen, cell-based, full library, 10K replicate subset; arbovirus infection cell-based antiviral screen; inhibition, % at 10 µM; 200,000 tested, 0.37% active; AID 1251, 2008; in the data active = inhibition above about 30%
# Active calls of the source: *; . = no result shown.
SMILES,WT yeast gro inh,TNAP act hi DEA,TNAP inh hi DEA,TNAP inh no acc,Arbovirus inh
Cc1ccc(N(C)C(=O)c2ccc3c(Cl)c4c(nc3c2)CCC4)cc1C,83*,1.1,-5,0,-33
COc1cc(Cl)c(C)cc1NC(C)C(=O)Nc1cc(C(F)(F)F)ccc1N1CCOCC1 (stereo not given),65*,1,-4,-9,-14
O=C(c1ccc(Cl)cc1)N1CCN(c2ccc(F)cc2)CC1,71*,1,-3,-10,-4
Cc1cc(C)nc(SCC(=O)N2CCC(C(N)=O)CC2)n1,7,1,2,-9,0
COc1ccc2[nH]c3c(=O)n(CCCCCC(=O)NCCC(C)C)c(=S)[nH]c3c2c1,5,1,-3,-9,8
CSc1nc2cc(Oc3cccc(Cl)c3Cl)c(Cl)cc2[nH]1,85*,1,-4,-32,-22
Cc1sc(NC(=O)c2ccco2)c(C(c2cccnc2)N2CCN(c3ccc(F)cc3)CC2)c1C (stereo not given),56,1,-4,-17,-3
O=C(COC(=O)c1cnccn1)NCc1ccc2c(c1)OCO2,-10,1.1,-6,-5,3
CN(Cc1ccc(OCC(O)CN2CCCCC2)cc1)Cc1ccnc2ccccc12 (stereo not given),4,1.1,-8,-9,8
CCc1ccc(/C=C2\SC(=S)N(CCC(=O)NC3=NCCS3)C2=O)cc1,0,1,-2,1,-2
CC(=O)Nc1ccc(S(=O)(=O)n2cnc3ccccc32)cc1,7,1,-1,-4,14
NS(=O)(=O)c1ccc(N2N=C(c3ccccc3)CC2c2ccc(F)cc2)cc1 (stereo not given),71*,1.1,-11,-36,-39
CCOC(=O)C1(CCOc2ccccc2)CCN(Cc2ccc3nonc3c2)CC1,62*,1,-4,-5,4
COc1ccc(C(=O)C2CCCN(C(=O)c3cc(C(C)C)no3)C2)cc1F (stereo not given),-4,1.1,-10,-9,2
c1ccc2nc(-c3ccc(N4CCOCC4)cc3)ccc2c1,-16,1,0,1,-9
N#Cc1ccccc1Sc1ccccc1C(=O)Nc1ccc(Br)cc1,77*,1.1,-6,-12,-3
CC(=O)N1[C@H](C)C=C[C@]1(Cc1ccccc1)C(=O)O,-7,1,-3,-7,-1
N#Cc1c(NC(=O)/C=C/c2ccco2)sc2c1CCCC2,-5,0.9,9,-8,-4
c1ccc(-c2nnc(OCC3CCCO3)c3ccccc23)cc1 (stereo not given),1,1.1,-6,-15,-1
Cc1cccc(C(=O)NC(NCc2ccco2)C(Cl)(Cl)Cl)c1 (stereo not given),8,1,0,-6,-9
O=c1c2ccccc2n(Cc2ccc(F)cc2)c(=O)n1C1CCCC1,77*,1.1,-6,-14,-6
O=C(O)c1cnc(-c2ccccc2)nc1Sc1ccccc1Cl,-21,1,-2,-8,43*
Clc1cccc(Cl)c1/C=C/c1nc2ccccc2[nH]1,81*,1,-4,3,-13
CN1/C(=C\C(=O)Nc2ccc(F)cc2)C(C)(C)c2ccccc21,74*,1.1,-6,-3,-2
CC(C)CCOc1ccc(/C=C2\CCn3c2nc2cc(C(=O)O)ccc2c3=O)cc1,-11,1,-3,0,38*
SMILES,WT yeast gro inh,TNAP act hi DEA,TNAP inh hi DEA,TNAP inh no acc,Arbovirus inh
COc1cc(Cc2ccc(N)c(OC)c2)ccc1N,-2,1,2,-4,-3
CC(O)(CS(=O)(=O)Cc1ccc(Cl)cc1)C(=O)Nc1cccc(C(F)(F)F)c1 (stereo not given),2,1,-2,-4,-5
S=c1[nH]nc(COc2ccccc2)n1Cc1ccccc1,49,1,2,4,6
COCc1cc(SC2CCCCC2)nc(C)n1,12,1.1,-8,-12,1
CC1=CC(=O)c2ccccc2C1=O,47,1.1,-7,-14,-44
CSc1ccc(OC2CCN(Cc3ccccc3)CC2)cc1,63*,1.1,-6,-6,-6
O=C1C=CC(=O)N1CCCCCCN1C(=O)C=CC1=O,92*,1,1,-5,-5
CC(C)(C)c1ccc(OCc2nc(-c3ccccn3)no2)c(Br)c1,80*,1,-4,-9,11
COc1cccc2sc(Nc3nc(-c4ccccn4)cs3)nc12,63*,1,-2,-20,-30
CN1/C(=C/C(=O)C2CC2)C(C)(C)c2ccccc21,7,1,-2,-10,0
COc1cc(OC)cc(C(=O)NCC(=O)OCC(=O)/C=C2/N(C)c3ccccc3C2(C)C)c1,9,1,-1,-10,11
CCCCCCc1nc2ccccc2c(=O)n1NC(=O)c1c(O)c2cccc3c2n(c1=O)CCC3,65*,1.1,-6,10,1
OCc1ccccc1N=c1ssnc1Cl,3,1,-1,-16,1
COc1ccc(C2N(c3ccc(Cl)cc3)N=C(C(C)=O)N(C)N2C(C)=O)cc1 (stereo not given),67*,1,-2,6,-7
CC1CC1C(=O)Nc1nc(-c2ccc(Cl)s2)cs1 (stereo not given),21,1,-1,6,44*
O=C(COc1ccc(Cl)cc1Cl)Nc1ccccn1,66*,1,-4,-13,-11
C=CCn1c(COc2ccccc2-c2ccccc2)nnc1SCC(=O)NC(=O)NCc1ccco1,95*,1,-1,-4,-7
C=CCN(c1ccccc1)S(=O)(=O)c1ccc(Cl)c(C(=O)OCC(=O)N(C)C2CCS(=O)(=O)C2)c1 (stereo not given),-17,1.1,-7,-13,3
CCOc1ccc(-n2c(=S)sc3c(=O)[nH]c(SCC(=O)N4CCC(C)CC4)nc32)cc1,1,0.9,6,2,-1
COC(=O)c1sc2ncn(-n3c(C)ccc3C)c(=O)c2c1C,3,1,-4,-5,-5
CC(C)Cn1c(-c2ccccc2F)n[nH]c1=S,-2,1.1,-10,52*,-5
CN1CCN(NC(=O)c2ccc(Cl)s2)CC1,8,1,-4,-11,0
CC(C)C(=O)Nc1ccc([N+](=O)[O-])c(C(F)(F)F)c1,5,1,-1,-15,7
Cc1nn(C)cc1CN(C)Cc1ccc(OCC(O)CN2CCCCC2)cc1 (stereo not given),-3,1,-4,-10,34*
CCn1c(Cn2nnc(-c3ccccc3)n2)nnc1SCC(=O)N1CCOCC1,4,1,0,-8,9
Clc1cc(Cl)c(OCc2nc(-c3ccccn3)no2)cc1Cl,10,1.1,-5,-5,-2
O=C(OCc1cc(Cl)ccc1OC(F)F)c1cncc(Br)c1,60*,1,-1,3,9
CCOc1ccc(-c2csc(NC(=O)CSCC(=O)O)n2)c2ccccc12,-6,1,0,-17,32*
